Measurements published in ChEMBL document CHEMBL1938247, “Synthesis and evaluation of inhibitors of bacterial drug efflux pumps of the major facilitator superfamily” (2011).
Converted amounts (≈) assume the structure as drawn. The source made the active and inactive calls. No cut-off for these calls is given here. Where a SMILES comes first, the peptide text is derived from it. [ ]: non-standard residue; d: D form. The star is where a group is joined. ξ: configuration not given here. ξhPhe = NC(CCc1ccccc1)C(=O)O; βNA = c1ccc2cc(N*)ccc2c1

Columns and labels:
Streptomyces coelicolor [1] = assay: Potentiation of chloramphenicol-induced antibacterial activity against Streptomyces coelicolor at 25 ug/mL after 48 hrs relative to control; assay type: functional
Summary of the method: (§1)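 1 μL of a 10⁸ cfu/μL spore stock patched per plate; incubated at 30 °C. Strains: wild-type S. coelicolor, or PCR-targeted null mutants lacking cmlR1, cmlR2 or both. Reference efflux inhibitor MC-207,110 (Phe-Arg-β-naphthylamide) tested at the same 25 μg/mL.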

Streptomyces coelicolor [2] = assay: Antibacterial activity against Streptomyces coelicolor at 25 ug/mL after 48 hrs; assay type: functional, organism-based
Summary of the method: (§2)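 Strains: wild-type S. coelicolor, or PCR-targeted null mutants lacking cmlR1, cmlR2 or both. Inhibitors HPLC-purified before testing; inhibitor alone at 25 μg/mL also checked for intrinsic toxicity.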

Streptomyces coelicolor [3] = assay: Antibacterial activity against Streptomyces coelicolor after 48 hrs; assay type: functional
Streptomyces coelicolor [4] = assay: Potentiation of chloramphenicol-induced antibacterial activity against cmlR1-deficient Streptomyces coelicolor at 25 ug/mL after 48 hrs relative to control; assay type: functional; summary of the method: as §1
Streptomyces coelicolor [5] = assay: Potentiation of chloramphenicol-induced antibacterial activity against cmlR2-deficient Streptomyces coelicolor at 25 ug/mL after 48 hrs relative to control; assay type: functional; summary of the method: as §1
Streptomyces coelicolor [6] = assay: Potentiation of chloramphenicol-induced antibacterial activity against cmlR1 and cmlR2-deficient Streptomyces coelicolor at 25 ug/mL after 48 hrs relative to control; assay type: functional; summary of the method: as §1
Streptomyces coelicolor [7] = assay: Inhibition of cmlR1 overexpressed in Streptomyces coelicolor assessed as potentiation of chloramphenicol-induced antibacterial activity measuring reduction in MIC of chloramphenicol at 25 ug/mL after 48 hrs relative to control
Summary of the method: (§3)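 The cmlR1/cmlR2 double-null S. coelicolor strain was engineered to over-express cmlR1 or cmlR2 from a strong constitutive promoter. Spores (1 μL of a 10⁸ cfu/μL stock) were patched on Difco nutrient agar with 25 μg/mL inhibitor and varying chloramphenicol, then incubated at 30 °C. The chloramphenicol MIC (μg/mL) was read, and fold-potentiation was taken relative to the MIC without inhibitor.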

Streptomyces coelicolor [8] = assay: Inhibition of cmlR2 overexpressed in Streptomyces coelicolor assessed as potentiation of chloramphenicol-induced antibacterial activity measuring reduction in MIC of chloramphenicol at 25 ug/mL after 48 hrs relative to control; summary of the method: as §3
Streptomyces coelicolor [9] = assay: Antibacterial activity against cmlR1-deficient Streptomyces coelicolor at 25 ug/mL after 48 hrs; assay type: functional, organism-based; summary of the method: as §2
Streptomyces coelicolor [10] = assay: Antibacterial activity against cmlR2-deficient Streptomyces coelicolor at 25 ug/mL after 48 hrs; assay type: functional, organism-based; summary of the method: as §2
Streptomyces coelicolor [11] = assay: Antibacterial activity against cmlR1 and cmlR2-deficient Streptomyces coelicolor at 25 ug/mL after 48 hrs; assay type: functional, organism-based; summary of the method: as §2
Streptomyces coelicolor [12] = assay: Antibacterial activity against Streptomyces coelicolor overexpressing cmlR1 at 25 ug/mL after 48 hrs; assay type: functional, organism-based
Summary of the method: (§4)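 Host strains were the cmlR1/cmlR2 double-null S. coelicolor carrying cmlR1 or cmlR2 under a strong constitutive promoter, selected for hygromycin resistance. Growth was checked on Difco nutrient agar containing 25 μg/mL test compound alone, with plates kept at 30 °C.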

Streptomyces coelicolor [13] = assay: Antibacterial activity against Streptomyces coelicolor overexpressing cmlR2 at 25 ug/mL after 48 hrs; assay type: functional, organism-based; summary of the method: as §4
Streptomyces coelicolor [14] = assay: Potentiation of chloramphenicol-induced antibacterial activity against Streptomyces coelicolor at 25 ug/mL after 48 hrs relative to MC-207,110; assay type: functional; summary of the method: as §1

NCC(=O)NC(CCc1ccccc1)C(=O)Nc1ccc2ccccc2c1 (stereo not drawn) (H-Gly-[ξhPhe]-βNA)
Activity (Streptomyces coelicolor [1]): Active
Activity (Streptomyces coelicolor [2]): inactive

NCCC[C@@H](N)C(=O)NC(C(=O)Nc1ccc2ccccc2c1)c1ccccc1 (stereo partly drawn)
Activity (Streptomyces coelicolor [1]): Active
Activity (Streptomyces coelicolor [2]): inactive

NCCC[C@@H](N)C(=O)NC(C(=O)Nc1ccc2ccccc2c1)c1ccco1 (stereo partly drawn)
Activity (Streptomyces coelicolor [2]): inactive

NCCC[C@H](N)C(=O)N[C@@H](CCc1ccccc1)C(=O)Nc1ccc2ccccc2c1
fold change (FC) (Streptomyces coelicolor [1]): 5.9
Activity (Streptomyces coelicolor [2]): inactive
MIC (Streptomyces coelicolor [3]): 11 µg/mL (≈ 26.3 µM)

CN(C(=O)[C@H](N)CCCN)C(CCc1ccccc1)C(=O)Nc1ccc2ccccc2c1 (stereo partly drawn)
Activity (Streptomyces coelicolor [1]): Active
Activity (Streptomyces coelicolor [2]): inactive

NCCC[C@@H](N)C(=O)OC(CCc1ccccc1)C(=O)Nc1ccc2ccccc2c1 (stereo partly drawn)
Activity (Streptomyces coelicolor [2]): inactive

COc1ccc(C(NC(=O)[C@H](N)CCCN)C(=O)Nc2ccc3ccccc3c2)cc1 (stereo partly drawn)
Activity (Streptomyces coelicolor [1]): Active
Activity (Streptomyces coelicolor [2]): inactive

NCCC(=O)NC(CCc1ccccc1)C(=O)Nc1ccc2ccccc2c1 (stereo not drawn)
Activity (Streptomyces coelicolor [1]): Active
Activity (Streptomyces coelicolor [2]): inactive

NCCC[C@@H](N)C(=O)NC(CCc1ccccc1)C(=O)NCc1ccccc1 (stereo partly drawn)
Activity (Streptomyces coelicolor [1]): Active
Activity (Streptomyces coelicolor [2]): inactive

N=C(N)NCCC[C@H](NC(=O)[C@@H](N)Cc1ccccc1)C(=O)Nc1ccc2ccccc2c1 [PABETAN] (H-Phe-Arg-βNA)
fold change (FC) (Streptomyces coelicolor [1]): 2.6
Activity (Streptomyces coelicolor [2]): inactive
MIC (Streptomyces coelicolor [3]): 25 µg/mL (≈ 56 µM)

NCCC[C@@H](N)C(=O)NC(CCc1ccccc1)C(=O)NC1CCCCC1 (stereo partly drawn)
Activity (Streptomyces coelicolor [1]): inactive
Activity (Streptomyces coelicolor [2]): inactive

NCCCCCC(=O)NC(CCc1ccccc1)C(=O)Nc1ccc2ccccc2c1 (stereo not drawn)
Activity (Streptomyces coelicolor [1]): Active
Activity (Streptomyces coelicolor [2]): inactive

CC(C)(C)NC(=O)C(CCc1ccccc1)NC(=O)[C@H](N)CCCN (stereo partly drawn)
Activity (Streptomyces coelicolor [1]): inactive
Activity (Streptomyces coelicolor [2]): inactive

NCCC[C@@H](N)C(=O)NC(CCc1ccccc1)C(=O)Nc1ccc2ccccc2c1 (mixture of isomers)
fold change (FC) (Streptomyces coelicolor [1]): 6.5
Activity (Streptomyces coelicolor [2]): inactive
MIC (Streptomyces coelicolor [3]): 10 µg/mL

NCCC[C@H](N)C(=O)N[C@H](CCc1ccccc1)C(=O)Nc1ccc2ccccc2c1
fold change (FC) (Streptomyces coelicolor [1]): 7.2
Activity (Streptomyces coelicolor [2]): inactive
fold change (FC) (Streptomyces coelicolor [4]): 3.3
fold change (FC) (Streptomyces coelicolor [5]): 2.4
fold change (FC) (Streptomyces coelicolor [6]): 1.8
fold change (FC) (Streptomyces coelicolor [7]): 3.5
fold change (FC) (Streptomyces coelicolor [8]): 7.3
Activity (Streptomyces coelicolor [9]): inactive
Activity (Streptomyces coelicolor [10]): inactive
Activity (Streptomyces coelicolor [11]): inactive
Activity (Streptomyces coelicolor [12]): inactive
Activity (Streptomyces coelicolor [13]): inactive
MIC (Streptomyces coelicolor [3]): 9 µg/mL (≈ 21.5 µM)
fold change (FC) (Streptomyces coelicolor [14]): 3

CCCCNC(=O)C(CCc1ccccc1)NC(=O)[C@H](N)CCCN (stereo partly drawn)
Activity (Streptomyces coelicolor [1]): inactive
Activity (Streptomyces coelicolor [2]): inactive

NCCC[C@H](N)C(=O)NC(CCc1ccccc1)C(=O)Nc1cnc2ccccc2c1 (mixture of isomers)
Activity (Streptomyces coelicolor [2]): inactive
MIC (Streptomyces coelicolor [3]): > 40 µg/mL

NCCC[C@H](N)C(=O)NC(CCc1ccccc1)C(=O)Nc1ccc2ccccc2c1 (mixture of isomers)
fold change (FC) (Streptomyces coelicolor [1]): 6.5
Activity (Streptomyces coelicolor [2]): inactive
MIC (Streptomyces coelicolor [3]): 10 µg/mL

CC(C)C(NC(=O)[C@H](N)CCCN)C(=O)Nc1ccc2ccccc2c1 (stereo partly drawn)
Activity (Streptomyces coelicolor [1]): Active
Activity (Streptomyces coelicolor [2]): inactive

NCCC[C@@H](N)C(=O)NC(C(=O)Nc1ccc2ccccc2c1)c1ccc([N+](=O)[O-])cc1 (stereo partly drawn)
Activity (Streptomyces coelicolor [1]): Active
Activity (Streptomyces coelicolor [2]): inactive

NCCCCC(=O)NC(CCc1ccccc1)C(=O)Nc1ccc2ccccc2c1 (stereo not drawn)
Activity (Streptomyces coelicolor [1]): Active
Activity (Streptomyces coelicolor [2]): inactive

NCCC[C@@H](N)C(=O)NC(CCc1ccccc1)C(=O)Nc1cnc2ccccc2c1 (mixture of isomers)
Activity (Streptomyces coelicolor [2]): inactive
MIC (Streptomyces coelicolor [3]): > 40 µg/mL
